{
  "source": "paper PMC6474797",
  "about": "(ACS chemical biology, 2019)",
  "key": {"[1]": {"conditions": "with PLAC–PEG polymer, compared with PPD colloids; cited from earlier work"}, "[2]": {"assay": "Critical aggregation concentration", "type": "physicochemical", "procedure,_shortened": "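Colloids were formulated in PBS with 0.01% UP80 and 10 μM of a cholesteryl BODIPY FRET pair (FL C12 donor, 542/563 C11 acceptor; 0.875:0.125) added to the drug stock. They were diluted 10-fold into PBS or serum media and read by fluorescence (excitation 490 nm, acceptor emission 575 nm). Dye-free comparison was by DLS scattering intensity (830 nm laser, 158° detector).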"}},
  "data": [
    {"smiles": "CC(=O)O[C@@]12CO[C@@H]1C[C@H](O)[C@@]1(C)C(=O)[C@H](O)C3=C(C)[C@@H](OC(=O)[C@H](O)[C@@H](NC(=O)OC(C)(C)C)c4ccccc4)C[C@@](O)([C@@H](OC(=O)c4ccccc4)[C@H]21)C3(C)C", "note": "[docetaxel]", "values": [
      {"measurement": "drug loading", "setting": "[1]", "result": "significantly lower drug loading"}
    ]},
    {"smiles": "C[C@]12CC[C@@H]3c4ccc(O)cc4C[C@@H](CCCCCCCCC[S+]([O-])CCCC(F)(F)C(F)(F)F)[C@H]3[C@@H]1CC[C@@H]2O", "note": "(stereo partly shown) [fulvestrant]", "values": [
      {"measurement": "measured CAC with or without BODIPY dyes", "setting": "[2]; PBS, fluorescence versus light scattering methods", "result": "no difference"},
      {"measurement": "critical aggregation concentration (CAC)", "setting": "[2]; protein-free media, light scattering (Figure S3)", "result": "low micromolar"},
      {"measurement": "critical aggregation concentration (CAC)", "setting": "[2]; serum-containing media, colloids with 10 μM BODIPY FRET pair, 0.01% UP80, diluted 10-fold, fluorescence intensity", "result": "increased with serum content"}
    ]}
  ]
}
